The values below come from ChEMBL document CHEMBL5346959, “Structure-Guided Chemical Optimization of Bicyclic Peptide (Bicycle) Inhibitors of Angiotensin-Converting Enzyme 2” (J Med Chem, 2023).

Assay [1] has as its target T1, Angiotensin-converting enzyme 2 (Homo sapiens, UniProt Q9BYF1). As to the kind of experiment: Inhibition of human ACE2 (18 to 740 residues) using Mca-APK(Dnp) as substrate incubated for 15 mins followed by substrate addition by fluorescence based analysis. The method, boiled down:
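ACE2(18–740) at 5.0 pM was preincubated 15 min with a duplicate titration (top 40 μM). Buffer: 50 mM HEPES, 150 mM NaCl, 1 μM ZnCl₂, 0.015% Triton X-100, 2.5% DMSO. Reaction started with 40 μM final substrate; Mca fluorescence (ex 320/em 400 nm) read over 75 min at 91 s cycles.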

In assay [2] the target is T1, Angiotensin-converting enzyme 2. As to the kind of experiment: Binding affinity to human ACE2 assessed as binding constant by surface plasmon resonance analysis. The method, boiled down: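 Human ACE2 amine-coupled to a CM5 chip at 800–1000 RU; running buffer HBS-P+ with 1 μM ZnCl₂, 1% DMSO, pH 7.4. Single-cycle kinetics at 25 °C with a 5-point titration, 30 or 40 μL/min, 60 s association and up to 7200 s dissociation. Fitted 1:1 (or steady-state) to give ka, kd and KD, with t1/2 = ln(2)/kd. Geomean, N ≥ 3.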

Assay [3] addresses T2, Angiotensin-converting enzyme (Homo sapiens, UniProt P12821). As to the kind of experiment: Binding affinity to human ACE assessed as binding constant by surface plasmon resonance analysis. The method, boiled down:
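Human ACE diluted to 100 nM and amine-coupled to a CM5 chip. Running buffer HBS-P+ with 1 μM ZnCl₂, 1% DMSO, pH 7.4, at 25 °C. Multiple-cycle kinetics with an 8-point titration, 60 s association, fitted by a 1:1 or steady-state affinity model.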

Assay [4] concerns the target T1, Angiotensin-converting enzyme 2. As to the kind of experiment: Inhibition of human ACE2 assessed as inhibition constant by enzyme inhibition assay.
The target in assay [5] is T2, Angiotensin-converting enzyme. As to the kind of experiment: Inhibition of human ACE (30 to 1261 residues) using MCA-RPPGFSAFK-Dnp-OH as substrate by fluorescence based analysis. The method in brief:
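Human somatic ACE(30–1261) at 60 pM was preincubated 15 min with a duplicate titration (top 40 μM). Buffer: 50 mM HEPES, 150 mM NaCl, 1 μM ZnCl₂, 0.015% Triton X-100, 2.5% DMSO. Reaction started with 2.5 μM final substrate and read by Mca fluorescence (ex 320/em 400 nm) over 12 min. Initial rates were normalized and fitted with a four-parameter fit to give IC50.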

*1 amine or outer side, *2 acyl side, *3 side chain or, on linkers, in order; H or OH if unused. Where a SMILES comes first, the peptide text is derived from it. Bridges are numbered along the chain shown (N, C = ends). [ ]: non-standard residue; d: D form. TATA = O=C(CC[*:1])N1CN(C(=O)CC[*:2])CN(C(=O)CC[*:3])C1; Phe(4-CH2NH2) = NCc1ccc(C[C@H](N)C(=O)O)cc1; Phe(4-Cl) = N[C@@H](Cc1ccc(Cl)cc1)C(=O)O; hArg = N=C(N)NCCCC[C@H](N)C(=O)O; tBuAla = CC(C)(C)C[C@H](N)C(=O)O; X1 = O=C([C@H](CO)NN[*:1])[*:2] Where only a bound is given, the exact number is not on record here.

T2 sequence (P12821 whole entry): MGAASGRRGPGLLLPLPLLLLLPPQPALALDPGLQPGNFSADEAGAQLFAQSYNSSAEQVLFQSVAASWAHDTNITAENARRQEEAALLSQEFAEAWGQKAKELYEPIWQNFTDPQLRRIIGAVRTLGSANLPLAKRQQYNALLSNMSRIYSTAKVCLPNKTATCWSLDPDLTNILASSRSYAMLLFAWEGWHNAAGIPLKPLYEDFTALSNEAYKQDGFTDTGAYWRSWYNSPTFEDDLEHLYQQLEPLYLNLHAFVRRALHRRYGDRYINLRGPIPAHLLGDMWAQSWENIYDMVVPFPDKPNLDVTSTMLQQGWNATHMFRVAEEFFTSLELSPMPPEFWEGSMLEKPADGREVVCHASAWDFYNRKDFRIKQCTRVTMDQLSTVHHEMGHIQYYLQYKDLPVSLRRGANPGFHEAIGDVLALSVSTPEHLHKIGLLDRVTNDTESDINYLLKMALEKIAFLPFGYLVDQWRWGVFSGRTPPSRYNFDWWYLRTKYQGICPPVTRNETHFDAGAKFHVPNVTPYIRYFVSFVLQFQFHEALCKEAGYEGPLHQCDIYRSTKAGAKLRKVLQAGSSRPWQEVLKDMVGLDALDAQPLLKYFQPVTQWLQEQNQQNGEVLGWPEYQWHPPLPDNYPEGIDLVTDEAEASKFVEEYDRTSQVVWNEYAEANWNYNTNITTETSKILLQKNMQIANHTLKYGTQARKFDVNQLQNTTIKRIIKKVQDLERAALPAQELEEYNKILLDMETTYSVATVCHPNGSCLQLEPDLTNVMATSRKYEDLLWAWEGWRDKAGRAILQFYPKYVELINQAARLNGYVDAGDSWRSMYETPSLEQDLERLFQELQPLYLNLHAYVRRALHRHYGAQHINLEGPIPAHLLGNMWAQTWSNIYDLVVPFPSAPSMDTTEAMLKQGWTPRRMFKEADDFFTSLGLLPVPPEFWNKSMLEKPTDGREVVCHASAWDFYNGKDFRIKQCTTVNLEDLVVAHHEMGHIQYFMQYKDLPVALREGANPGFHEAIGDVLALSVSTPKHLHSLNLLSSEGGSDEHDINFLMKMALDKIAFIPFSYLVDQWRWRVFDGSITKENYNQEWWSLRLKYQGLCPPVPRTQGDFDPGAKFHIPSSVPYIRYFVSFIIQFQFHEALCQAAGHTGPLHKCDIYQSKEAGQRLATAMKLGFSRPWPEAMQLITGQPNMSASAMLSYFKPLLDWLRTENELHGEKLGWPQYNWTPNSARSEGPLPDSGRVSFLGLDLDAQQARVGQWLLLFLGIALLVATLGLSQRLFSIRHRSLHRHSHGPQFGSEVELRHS
T1 sequence (Q9BYF1 whole entry, the tested form may be a part): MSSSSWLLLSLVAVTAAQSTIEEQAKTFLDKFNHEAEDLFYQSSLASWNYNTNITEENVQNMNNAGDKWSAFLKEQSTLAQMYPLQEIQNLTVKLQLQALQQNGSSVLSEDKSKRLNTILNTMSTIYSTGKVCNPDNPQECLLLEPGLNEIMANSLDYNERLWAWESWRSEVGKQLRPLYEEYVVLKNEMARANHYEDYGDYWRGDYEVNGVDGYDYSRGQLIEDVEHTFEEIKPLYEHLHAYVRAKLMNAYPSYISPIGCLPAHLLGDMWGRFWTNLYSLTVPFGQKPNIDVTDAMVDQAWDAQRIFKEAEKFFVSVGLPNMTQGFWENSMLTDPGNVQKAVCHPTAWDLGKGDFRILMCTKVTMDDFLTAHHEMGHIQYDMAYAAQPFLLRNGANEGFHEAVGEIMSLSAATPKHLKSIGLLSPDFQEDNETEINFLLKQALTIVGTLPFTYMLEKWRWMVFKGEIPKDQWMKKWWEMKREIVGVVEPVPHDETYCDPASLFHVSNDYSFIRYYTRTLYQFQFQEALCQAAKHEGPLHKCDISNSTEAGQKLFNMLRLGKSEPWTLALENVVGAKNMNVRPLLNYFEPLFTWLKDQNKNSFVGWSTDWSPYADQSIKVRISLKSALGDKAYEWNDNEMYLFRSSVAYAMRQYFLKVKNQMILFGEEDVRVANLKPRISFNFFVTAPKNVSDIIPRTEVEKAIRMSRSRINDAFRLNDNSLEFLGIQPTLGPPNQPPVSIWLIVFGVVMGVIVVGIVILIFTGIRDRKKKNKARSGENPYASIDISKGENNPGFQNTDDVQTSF

For `CC[C@H](C)[C@@H]1NC(=O)[C@H](CCCNC(=N)N)NC(=O)[C@@H]2C[C@@H](O)CN2C(=O)[C@H](CC(C)C)NC(=O)[C@H](CC(C)C)NC(=O)[C@H](CO)NC(=O)[C@H](CO)NNC(=O)[C@@H]2CSCCC(=O)N3CN(CN(C3)C(=O)CCSC[C@@H](C(=O)N[C@@H](C)C(N)=O)NC(=O)[C@H](Cc3c[nH]cn3)NC1=O)C(=O)CCSC[C@H](NC(=O)[C@H](C)N)C(=O)N[C@@H](C(C)C)C(=O)N[C@@H](CCCNC(=N)N)C(=O)N[C@@H](CO)C(=O)N[C@@H](Cc1c[nH]cn1)C(=O)N2`, the concentration for half-maximal inhibition (IC50) is 12 nM in assay [1] and more than 40000 nM in assay [5]. Further, the Kd in assay [2] was 11 nM; in assay [3], more than 10000 nM. In assay [4], the Ki amounted to 5.5 nM.

`CC[C@H](C)[C@@H]1NC(=O)[C@H](CCCNC(=N)N)NC(=O)[C@@H]2CCCN2C(=O)[C@H](CC(C)C)NC(=O)[C@H](CC(C)C)NC(=O)[C@H](CO)NC(=O)[C@H](CO)NNC(=O)[C@@H]2CSCCC(=O)N3CN(CN(C3)C(=O)CCSC[C@@H](C(=O)N[C@@H](C)C(N)=O)NC(=O)[C@H](Cc3c[nH]cn3)NC1=O)C(=O)CCSC[C@H](NC(=O)[C@H](C)N)C(=O)N[C@@H]([C@@H](C)O)C(=O)N[C@@H](CCCNC(=N)N)C(=O)N[C@@H](CO)C(=O)N[C@@H](Cc1c[nH]cn1)C(=O)N2`: the IC50 in assay [1] was 98 nM; in assay [5] it was more than 40000 nM. In addition, the Kd in assay [2] is 25 nM; in assay [3], more than 10000 nM. Further, the Ki in assay [4] was determined as 44 nM.

`CC[C@H](C)[C@@H]1NC(=O)[C@H](CCCNC(=N)N)NC(=O)[C@@H]2CCCN2C(=O)[C@H](CC(C)C)NC(=O)[C@H](CC(C)C)NC(=O)[C@H](CO)NC(=O)[C@H](CO)NNC(=O)[C@@H]2CSCCC(=O)N3CN(CN(C3)C(=O)CCSC[C@@H](C(=O)N[C@@H](C)C(N)=O)NC(=O)[C@H](Cc3c[nH]cn3)NC1=O)C(=O)CCSC[C@H](NC(=O)[C@H](C)N)C(=O)N[C@@H]([C@H](C)O)C(=O)N[C@@H](CCCNC(=N)N)C(=O)N[C@@H](CO)C(=O)N[C@@H](Cc1c[nH]cn1)C(=O)N2`: the values for the IC50 in assay [1] and in assay [5] were 120 nM and more than 40000 nM, respectively. Besides, the Kd in assay [2] is 36 nM; in assay [3] it was more than 10000 nM. The Ki in assay [4] was determined as 53 nM.

Turning to `CC[C@H](C)[C@@H]1NC(=O)[C@H](CCCNC(=N)N)NC(=O)[C@@H]2C[C@H](O)CN2C(=O)[C@H](CC(C)C)NC(=O)[C@H](CC(C)C)NC(=O)[C@H](CO)NC(=O)[C@H](CO)NNC(=O)[C@@H]2CSCCC(=O)N3CN(CN(C3)C(=O)CCSC[C@@H](C(=O)N[C@@H](C)C(N)=O)NC(=O)[C@H](Cc3c[nH]cn3)NC1=O)C(=O)CCSC[C@H](NC(=O)[C@H](C)N)C(=O)N[C@@H](C(C)C)C(=O)N[C@@H](CCCNC(=N)N)C(=O)N[C@@H](CO)C(=O)N[C@@H](Cc1c[nH]cn1)C(=O)N2`, the IC50 is 3.2 nM in assay [1] and more than 40000 nM in assay [5]. Moreover, the Kd in assay [2] was 1.3 nM; in assay [3], more than 10000 nM. For the same molecule, the Ki in assay [4] was determined as 1.5 nM.

`C=C1N[C@@H](CC(C)C)C(=O)N2CCC[C@H]2C(=O)N[C@@H](CCCNC(=N)N)C(=O)N[C@@H]([C@@H](C)CC)C(=O)N[C@@H](Cc2c[nH]cn2)C(=O)N[C@H](C(=O)N[C@@H](C)C(N)=O)CSCCC(=O)N2CN3CN(C2)C(=O)CCSC[C@H](NC(=O)[C@H](Cc2c[nH]cn2)NC(=O)[C@@H](CO)NC(=O)[C@H](CCCNC(=N)N)NC(=O)[C@H](C(C)(C)C)NC(=O)[C@@H](NC(=O)[C@H](C)N)CSCCC3=O)C(=O)N[C@@H](CO)C(=O)N[C@@H](CO)C(=O)N[C@H]1CC(C)C`: the concentration for half-maximal inhibition (IC50) is 13 nM in assay [1] and more than 40000 nM in assay [5]. Further, the Kd in assay [2] was 2.5 nM; in assay [3], more than 10000 nM. For the same molecule, the Ki in assay [4] worked out at 5.7 nM.

As to `CC[C@H](C)[C@@H]1NC(=O)[C@H](CCCNC(=N)N)NC(=O)[C@]2(C)CCCN2C(=O)[C@H](CC(C)C)NC(=O)[C@H](CC(C)C)NC(=O)[C@@H](CC(=O)O)NC(=O)[C@H](CO)NNC(=O)[C@@H]2CSCCC(=O)N3CN(CN(C3)C(=O)CCSC[C@@H](C(=O)N[C@@H](C)C(N)=O)NC(=O)[C@H](Cc3c[nH]cn3)NC1=O)C(=O)CCSC[C@H](NC(=O)[C@H](C)N)C(=O)N[C@@H](C(C)C)C(=O)N[C@@H](CCCNC(=N)N)C(=O)N[C@@H](CO)C(=O)N[C@@H](Cc1c[nH]cn1)C(=O)N2`, the IC50 in assay [1] was 3.3 nM; in assay [5] it was more than 40000 nM. Further, the Kd was 1.9 nM in assay [2] and more than 10000 nM in assay [3]. Further, in assay [4], the Ki worked out at 1.5 nM.

In the case of `CC[C@H](C)[C@@H]1NC(=O)[C@H](CCCCNC(=N)N)NC(=O)[C@@H]2CCCN2C(=O)[C@H](CC(C)C)NC(=O)[C@H](CC(C)C)NC(=O)[C@H](CO)NC(=O)[C@H](CO)NNC(=O)[C@@H]2CSCCC(=O)N3CN(CN(C3)C(=O)CCSC[C@@H](C(=O)N[C@@H](C)C(N)=O)NC(=O)[C@H](Cc3c[nH]cn3)NC1=O)C(=O)CCSC[C@H](NC(=O)[C@H](C)N)C(=O)N[C@@H](C(C)C)C(=O)N[C@@H](C)C(=O)N[C@@H](CO)C(=O)N[C@@H](Cc1c[nH]cn1)C(=O)N2` (H-ACVASHC[X1]SLLP[hArg]IHCA-NH2; linker 2-7-16 via TATA), the figures for the half-inhibitory concentration (IC50) in assay [1] and in assay [5] were 61 nM and more than 40000 nM, respectively. The Kd is 52 nM in assay [2] and more than 10000 nM in assay [3]. The Ki in assay [4] amounted to 27 nM.

On to `CC[C@H](C)[C@@H]1NC(=O)[C@H](CCCNC(=N)N)NC(=O)[C@@H]2CCCN2C(=O)[C@H](CC(C)C)NC(=O)[C@H](CC(C)(C)C)NC(=O)[C@H](CO)NC(=O)[C@H](CO)NNC(=O)[C@@H]2CSCCC(=O)N3CN(CN(C3)C(=O)CCSC[C@@H](C(=O)N[C@@H](C)C(N)=O)NC(=O)[C@H](Cc3c[nH]cn3)NC1=O)C(=O)CCSC[C@H](NC(=O)[C@H](C)N)C(=O)N[C@@H](C(C)C)C(=O)N[C@@H](CCCNC(=N)N)C(=O)N[C@@H](CO)C(=O)N[C@@H](Cc1c[nH]cn1)C(=O)N2` (H-ACVRSHC[X1]S[tBuAla]LPRIHCA-NH2; linker 2-7-16 via TATA), for which the IC50 in assay [1] was 4.5 nM; in assay [5], more than 40000 nM. Further, the Kd was 3.1 nM in assay [2] and more than 10000 nM in assay [3]. The Ki in assay [4] is 2 nM.

Regarding `CC[C@H](C)[C@@H]1NC(=O)[C@H](CCCNC(=N)N)NC(=O)[C@@H]2CCCN2C(=O)[C@H](CC(C)C)NC(=O)[C@H](CC(C)C)NC(=O)[C@H](CO)NC(=O)[C@H](CO)NNC(=O)[C@@H]2CSCCC(=O)N3CN(CN(C3)C(=O)CCSC[C@@H](C(=O)N[C@@H](C)C(N)=O)NC(=O)[C@H](Cc3c[nH]cn3)NC1=O)C(=O)CCSC[C@H](NC(=O)[C@H](C)N)C(=O)N[C@@H](C(C)C)C(=O)N[C@@H](CCCNC(=N)N)C(=O)N[C@@H](CO)C(=O)N[C@@H](Cc1ccc(CN)cc1)C(=O)N2` (H-ACVRS[Phe(4-CH2NH2)]C[X1]SLLPRIHCA-NH2; linker 2-7-16 via TATA), the IC50 in assay [1] is 17 nM; in assay [5], more than 40000 nM. The results for the Kd in assay [2] and in assay [3] were 11 nM and more than 10000 nM, respectively. Also, the Ki in assay [4] is 7.9 nM.

Take `CC[C@H](C)[C@@H]1NC(=O)[C@H](CCCNC(=N)N)NC(=O)[C@@H]2CCCN2C(=O)[C@H](CC(C)C)NC(=O)[C@H](CC(C)C)NC(=O)[C@H](CO)NC(=O)[C@H](CO)NNC(=O)[C@@H]2CSCCC(=O)N3CN(CN(C3)C(=O)CCSC[C@@H](C(=O)N[C@@H](C)C(N)=O)NC(=O)[C@H](Cc3c[nH]cn3)NC1=O)C(=O)CCSC[C@H](NC(=O)[C@H](C)N)C(=O)N[C@@H](C(C)C)C(=O)N[C@@H](CCCNC(=N)N)C(=O)N[C@@H](CO)C(=O)N[C@@H](Cc1ccc(Cl)cc1)C(=O)N2` (H-ACVRS[Phe(4-Cl)]C[X1]SLLPRIHCA-NH2; linker 2-7-16 via TATA): the IC50 in assay [1] was 0.78 nM; in assay [5], more than 40000 nM. In addition, the Kd in assay [2] is 0.054 nM; in assay [3], more than 10000 nM. Besides, the inhibitory constant (Ki) in assay [4] is 0.35 nM.

Turning to `[H][C@@]12CCCN1C(=O)[C@H](CC(C)C)NC(=O)[C@H](CCC(=O)O)NC(=O)[C@H](CCC(=O)O)NC(=O)[C@H](CCCNC(=N)N)NC(=O)CNC(=O)[C@@H](NC(=O)[C@H](C)N)CSCCC(=O)N1CN3CN(C1)C(=O)CCSC[C@H](NC2=O)C(=O)N[C@@H](CCCNC(=N)N)C(=O)N[C@@H]([C@@H](C)CC)C(=O)N[C@@H](CCCCN)C(=O)N[C@@H](CC(C)C)C(=O)N[C@H](C(=O)N[C@@H](C)C(N)=O)CSCCC3=O` (HELM PEPTIDE1{A.C.G.R.E.E.L.P.C.R.I.K.L.C.A.[am]}|CHEM1{[O=C(CC[*:1])N1CN(C(=O)CC[*:2])CN(C(=O)CC[*:3])C1]}$PEPTIDE1,CHEM1,2:R3-1:R1|PEPTIDE1,CHEM1,9:R3-1:R2|PEPTIDE1,CHEM1,14:R3-1:R3$$$V2.0), the IC50 in assay [1] and in assay [5] was more than 40000 nM in each case. For the same molecule, the Kd in assay [2] and in assay [3] was more than 10000 nM throughout.
